# High-throughput results from PubChem BioAssay.
# M1 agonist: M1 muscarinic receptor agonism; B-score at 10 µM; hit rate 3% among 64,000; AID 626; CHO-M1 cells, Fluo-4 calcium fluorescence, agonist mode; hits give high values;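 active = fluorescence rise, raw or as B-score row- and column-corrected plate score, outside the 99.7% band of its plate's samples, either direction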
# HEK293 NFkB inh: lowers PMA/ionomycin-induced NF-kB signal in HEK293 cells; HEK-293 NF-kB luciferase reporter, luminescence; inhibition, % at 3 µM; hit rate 0.21% among 62,000;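 active = inhibition above the mean of all tested compounds plus 3 SD, cut at about 40% in these data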
#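 Material: HEK-293 cells with stable firefly luciferase reporter driven by four HIV NF-kB elements / Also added: PMA plus ionomycin mix as NF-kB-activating stimulus / Compound dosing: 3 µM once, 0.30% DMSO / Times: 1 h pretreatment, 16 h stimulation, 37 °C / Signal: luminescence / Evaluation: per-plate % inhibition versus controls / Benchmarks: DMSO and 10 µM reference inhibitor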
# M1 antagonist: blocks the rat M1 muscarinic receptor response to acetylcholine; CHO-M1 cells, Fluo-4 calcium, ACh EC80 antagonist mode; hits give low values; B-score at 10 µM; hit rate 3.4% among 64,000; AID 628;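 active = calcium fluorescence response, raw or row-and-column corrected B-score, differing from the plate sample mean either way at a set confidence level, mostly lower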
# Target sequence (P08482 whole entry, looked up): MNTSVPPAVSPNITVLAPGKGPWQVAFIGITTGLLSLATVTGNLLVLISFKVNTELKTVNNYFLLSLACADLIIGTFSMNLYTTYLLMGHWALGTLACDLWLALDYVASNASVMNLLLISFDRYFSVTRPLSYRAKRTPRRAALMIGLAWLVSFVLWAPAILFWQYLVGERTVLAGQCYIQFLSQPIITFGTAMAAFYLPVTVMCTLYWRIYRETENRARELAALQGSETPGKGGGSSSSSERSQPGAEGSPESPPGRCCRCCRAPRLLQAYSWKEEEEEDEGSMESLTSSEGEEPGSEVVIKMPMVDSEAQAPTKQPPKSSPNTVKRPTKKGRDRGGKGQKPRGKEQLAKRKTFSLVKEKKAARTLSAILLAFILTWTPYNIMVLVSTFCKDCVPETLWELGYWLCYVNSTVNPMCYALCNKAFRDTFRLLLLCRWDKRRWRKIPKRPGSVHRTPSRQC
# Her2 expr inh: inhibitors of human Her2 kinase expression | SKBR-3 HER2 protein level, AlphaScreen, 18-24 h; hits give low values | HER2 level % of control, % at 10 µM | hit rate 0.69% among 65,000 | AID 645;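 active = HER2 level under 5% of the carrier-only control; inconclusive = no clear call, values can overlap the other calls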;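 note: lower value means stronger loss of Her2 protein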
# BAP1 inh: human BAP1 deubiquitinase inhibition; Q92560; recombinant BAP1, Ub-AMC hydrolysis fluorescence kinetic; hits give low values; calls only at 20 µM; hit rate 0.48% among 72,000;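 active = activity remaining at or below 50% of control, provided the compound also passes the data quality filters; inactive = the rest, including low values that fail the filters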
# JNK3 blocker: blocks human JNK3 kinase activity; P53779; purified JNK3 kinase activity, HTS; inhibition, % at 8 µM; hit rate 0.61% among 60,000; in the data active = inhibition above about 17%
# M1 ag confirm: rat M1 muscarinic agonism, confirmation. hit rate 19% among 1,700. CHO-M1 cells, Fluo-4 calcium fluorescence, agonist mode; actives lie on both sides. shares compounds with M1 agonist. AID 1488. fluorescence change (max-min) at 10 µM;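 active = fluorescence change differs from the solvent-only DMSO control mean at a set confidence level in both duplicate runs; inconclusive = differs from solvent-only control mean in just one of two runs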;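 note: an EC20 dose of acetylcholine follows compound addition during the same imaging run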
# M4 agonist ctr: counter-screen for M1 agonists: activity at rat M4 receptor; AID 1741; hit rate 9% among 1,700; fluorescence change (max-min) at 10 µM; CHO M4/Gqi5 cells, Fluo-4 calcium fluorescence, agonist mode; actives lie on both sides; shares compounds with M1 agonist;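 active = fluorescence change differing from the plate's solvent-only control wells at 99.7% confidence in both duplicates, whether higher or lower; inconclusive = differs from solvent controls in only one of two duplicates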
# A number is an active result; n = inactive; u = inconclusive; x = no result given. Most compounds without a hit are left out; they make up all but 6.6% or so of the library.
SMILES,M1 agonist,HEK293 NFkB inh,M1 antagonist,Her2 expr inh,BAP1 inh,JNK3 blocker,M1 ag confirm,M4 agonist ctr
CCOc1ccc(NC(=O)Nc2ccc3nccnc3c2)cc1,9.64,n,n,n,n,n,n,n
CCOc1ccc(N/C(=N/c2nc(C)cc(C)n2)NC(=O)c2ccccc2)cc1,x,x,x,x,n,x,x,x
COc1ccc(-n2nc3c(c2NC(=O)C2CC2)CSC3)cc1,x,x,x,x,n,x,x,x
CCC1C2CN(C(C)=O)CC=C2C(C#N)=C(N)C1(C#N)C#N (configuration not stated),n,n,n,n,n,n,x,x
COc1ccc(CC(=O)Nc2cccc(-c3nnc(-c4cccc(C)c4)o3)c2)cc1OC,6.6,n,-7.3,-0.4,n,n,n,u
COc1ccc(Cn2c(=O)oc3ccc(C)cc32)cc1OC,13,n,n,n,n,n,n,n
CCCc1nc(SCC(=O)N2CCN(c3ccccc3)CC2)c2c(=O)n(C)c(=O)n(C)c2n1,7.2,n,-8.1,n,n,n,n,n
COc1ccc(-c2nc(SCC(=O)NCc3ccco3)c(-c3ccccc3)[nH]2)cc1OC,5.81,n,n,n,n,x,n,n
CCCCn1c(=NC(=O)c2ccc3c(c2)OCO3)c(C#N)cc2c(=O)n3cccc(C)c3nc21,13,n,n,n,x,n,u,n
Cc1ccc(/C(C#N)=C\c2cn(C)c3ccccc23)cc1,-2.7,n,n,n,n,n,n,n
CC(C)c1nc(SCC(=O)N2CCOCC2)c2c(=O)n(C)c(=O)n(C)c2n1,8.3,n,n,n,n,n,n,n
COc1cc(Nc2cc(C)nc3ncnn23)cc(OC)c1OC,4.4,n,n,n,n,n,u,n
CC(=O)N1CCc2cc(S(=O)(=O)CCC(=O)Nc3c(C)n(C)n(-c4ccccc4)c3=O)ccc21,8.56,n,n,n,n,n,u,n
CC1CC(C)CN(S(=O)(=O)c2ccc(C(=O)Nc3nc(-c4ccc(I)cc4)cs3)cc2)C1 (configuration not stated),x,x,x,x,n,x,x,x
Cc1ccccc1C(=O)Nc1ccc(S(=O)(=O)Nc2ncccn2)cc1,x,x,x,x,n,x,x,x
C[n+]1cccc2cc(O)ccc21,x,x,x,x,n,x,x,x
COc1ccc2nc(N3CCC(C)CC3)c(C#N)cc2c1,4,n,n,n,n,n,n,u
CN(C)CCOc1ccccc1Cc1ccccc1,33,x,-6.4,n,n,n,n,n
Cc1cc(NC(=O)CSc2cn(CCNC(=O)c3ccc(F)cc3)c3ccccc23)no1,4.2,n,n,n,n,n,n,n
COc1cc(NC(=O)C2CC(=O)NC3=C2C(=O)CC(C)(C)C3)c(OC)cc1Cl (configuration not stated),15.8,n,n,n,n,n,n,n
Fc1ccccc1N1CCN(c2nc3ccccc3n3nnnc23)CC1,12,n,n,n,n,n,u,n
Cc1cc(-n2nc(C)c3c2CCC3)nc(C)n1,x,x,x,x,n,x,x,x
CC(C)(C)OC(=O)N1CC=C2C(C#N)=C(N)C(C#N)(C#N)C(c3cccs3)C2C1 (configuration not stated),4.7,n,n,n,x,x,n,u
COC(=O)Cc1c(C)c2ccc(OCC(C)=O)c(C)c2oc1=O,n,n,n,n,n,n,x,x
Cn1c(=O)oc2cc(S(=O)(=O)NCCc3ccccc3)ccc21,n,n,n,n,n,n,x,x
SMILES,M1 agonist,HEK293 NFkB inh,M1 antagonist,Her2 expr inh,BAP1 inh,JNK3 blocker,M1 ag confirm,M4 agonist ctr
N#Cc1ccc(NC(=O)Nc2ccc(Cl)cc2)cc1,3.1,n,n,n,n,n,n,n
CC1(C)CC(=O)C2=C(C1)OC(N)=C(C#N)C21CCN(Cc2ccccc2)CC1,6.9,n,n,x,x,x,n,n
COc1ccc(-c2nc3ccccc3n2Cc2ccc(C)cc2)cc1OC,x,x,x,x,n,x,x,x
Cc1ccc(Cn2c(SCC(=O)c3ccccc3)nc3c2c(=O)[nH]c(=O)n3C)cc1,x,x,x,x,n,x,x,x
CCc1nc(N2CCCCC2C)c2oc3ccccc3c2n1 (configuration not stated),n,n,n,n,n,n,x,x
CCc1nc(SCC(=O)N2CCC(C)CC2)c2c(=O)n(C)c(=O)n(C)c2n1,3.4,n,-3.5,n,n,n,u,n
O=C(CN1CCC(n2nnc3cc(F)ccc32)CC1)Nc1ccccc1N1CCOCC1,n,n,n,n,n,n,x,x
CC(C)c1ccc(C(O)c2nccn2C)cc1 (configuration not stated),x,x,x,x,n,x,x,x
COC(=O)COc1ccc(S(=O)(=O)NCc2ccncc2)cc1,2.7,n,-2,n,n,n,n,u
C=CCOC(=O)C1=C(C)Nc2ncnn2C1c1cc(Br)ccc1F (configuration not stated),n,n,n,n,n,n,x,x
CCN(CC)c1ccc(C2C(C(=O)OC3CCCC3)=C(C)NC3=C2C(=O)CC(C)(C)C3)cc1 (configuration not stated),x,x,x,x,n,x,x,x
O=C1C2C3c4ccccc4C(c4ccccc43)C2C(=O)N1c1ccc(S(=O)(=O)Nc2nccs2)cc1 (configuration not stated),x,x,x,x,n,x,x,x
COc1cc2c(cc1OC)C(COc1ccc(F)cc1)N(C(=O)c1ccco1)CC2 (configuration not stated),7.93,n,n,n,n,x,n,n
C=CCn1c(SCCCC)nc(O)cc1=O,n,n,n,n,n,n,x,x
O=C(Nc1nc(-c2ccccc2)cs1)C1CCCCN1S(=O)(=O)c1ccccc1 (configuration not stated),n,n,n,n,x,n,x,x
COc1cc(C2C3CN(C)CC=C3C(C#N)=C(N)C2(C#N)C#N)ccc1OC(C)C (configuration not stated),5.1,n,n,n,x,x,n,n
Cc1ccc(S(=O)(=O)c2cc3c(=O)n4ccccc4nc3n(Cc3ccco3)c2=N)cc1C,5.9,n,n,n,n,n,n,n
O=C(CSc1nnc(C2COc3ccccc3O2)o1)N1CCCc2ccccc21 (configuration not stated),2.5,n,n,n,n,n,u,n
Cc1cc(Nc2ccc(Br)c(C)c2)n2nc(C)nc2n1,4.7,n,n,n,n,n,u,n
COc1ccc2nc(N3CCC(O)CC3)c(C#N)cc2c1,55,n,n,n,n,n,198,166
CC1=C(C(=O)OC2CCCCC2)C(c2cc3c(cc2Br)OCO3)C2=C(CC(c3ccccc3)CC2=O)N1 (configuration not stated),x,x,x,x,n,x,x,x
CCc1nc2ccccc2n(CC)c1=O,12.7,n,n,n,x,n,n,n
CCOC(=O)c1cc2c(=O)n3cccc(C)c3nc2n(CC2CCCO2)c1=NC(C)=O (configuration not stated),n,n,n,n,n,n,x,x
Cc1cc(C(=O)CSc2nnc(-c3ccccc3)n2Cc2ccc3c(c2)OCO3)c(C)n1C,n,n,n,n,n,n,x,x
COC(=O)C1=C(C)Nc2ncnn2C1c1ccc(C)o1 (configuration not stated),8.3,n,n,n,n,n,n,n
CCc1ccc2oc(-c3ccc(C)c(NC(=O)c4ccc(F)cc4)c3)nc2c1,x,x,x,x,n,x,x,x
Cn1c(=O)n(C)c2cc(S(=O)(=O)NCCc3ccccc3)ccc21,-3,n,n,n,n,n,n,u
O=C1c2ccc(-c3nc4ccccc4c(=O)o3)cc2C(=O)N1c1cccc(C(F)(F)F)c1,x,x,x,x,n,x,x,x
